DAGLB inh – diacylglycerol lipase beta (human) inhibition; AID 504411; inhibition, % at 5.17 µM; 340,000 tested, 0.059% active; Q8NCG7; HEK293T DAGLB membrane lysate, EnzChek fluorogenic substrate; in the data active means inhibition above about 34%
TMEM16A inh – blocks the mouse calcium-activated chloride channel TMEM16A; 310,000 tested, 1.2% active; AID 588511; HEK293 TMEM16A/YFP iodide influx fluorescence, ionomycin; normalized B-score (activity score, 25-100; higher = stronger inhibition) at 10 µM;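 active means ratio plate-corrected score three or more library SD toward inhibition, starting fluorescence score within five deviations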;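 further: score derived from kinetic fluorescence span divided by baseline fluorescence per well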
ANO1 activ – activators or potentiators of mouse TMEM16A chloride channel | HEK293 TMEM16A/YFP-H148Q/I152L, iodide quench fluorescence; active compounds read low | B-score at 10 µM | 340,000 tested, 0.3% active | AID 623877;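 active means fluorescence-ratio B-score plate-corrected deviation score at least 3 library SD below zero, with starting fluorescence score within 5 deviations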;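 further: channel opened by trigger with iodide after compound preincubation; score built on the fluorescence ratio of max minus min over baseline; more negative score means more quench and so TMEM16A activation or potentiation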
MT1-MMP act inh – blocks activation of human MT1-MMP | HT1080 RFP-PRO-GFP cells, GFP/RFP ratio fluorescence, overnight; percent of plate control window, DMSO zero | GFP/RFP ratio change, % at 20 µM | 360,000 tested, 0.061% active;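 active means GFP/RFP ratio change of at least 30% with cell ATP level not reduced by more than half and red fluorescence within 50% of control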
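Assay system: HT1080 cells carrying an RFP-PRO-GFP reporter | Dosing: Single dose of 20 µM compound, 1% DMSO final | Incubation: Cells overnight before dosing, compound overnight, 37 °C, 5% CO2 | Evaluation: GFP/RFP fluorescence ratio | Control set: DMSO and RFP-L50D-GFP cell wells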
TMEM16A reconf – TMEM16A (mouse) chloride channel inhibition, re-confirmation | shares compounds with TMEM16A inh | HEK293 TMEM16A/YFP-H148Q, iodide quench fluorescence; ionomycin added to raise cell calcium | inhibition, % at 10 µM | 2,300 tested, 39% active;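 active means mean duplicate percent inhibition, scaled so buffer wells are 0 and the reference blocker 100, over three buffer SD above buffer mean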
TMEM16A Ca cntr – calcium mobilization counter-screen hit for TMEM16A inhibitor series; shares compounds with TMEM16A inh; TMEM16A/YFP HEK293, Fluo4 calcium mobilization; calcium response (% of ionomycin), % at 10 µM; 2,300 tested, 2% active; AID 652231;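 active means duplicate-averaged calcium signal over 20% of the ionomycin maximum, relative to buffer baseline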;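 further: each well's signal is peak minus trough fluorescence divided by its pre-addition baseline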
YFP-HEK293 quench – counter-screen for TMEM16A inhibitors: effect in parental YFP-HEK293 cells; iodide YFP quench, ionomycin; YFP ratio F(max-min)/F0 at 10 µM; 2,300 tested, under 10 active; AID 652233; shares compounds with TMEM16A inh;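 active means yellow fluorescent protein signal ratio exceeding the buffer control mean by over 5 SD of those controls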;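 further: ratio is mean of duplicate wells from kinetic YFP trace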
ClC-1 inh – blocks the rat ClC-1 voltage-dependent chloride channel. shares compounds with TMEM16A inh. CHO ClC-1-YFP, iodide influx fluorescence quench; iodide control reads 0, buffer control 100. ratio percent, % at 10 µM. 2,300 tested, under 10 active. AID 652236;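 active means duplicate-mean ratio percent above the mean of iodide-only control wells, which defines zero, plus 5 of their SD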;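 further: higher percent means stronger block of ClC-1 iodide influx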
A number is an active result; 0 = inactive; - = no result given. This is a sample that favours compounds with a hit; in the whole collection about 1.3% have one here.

SMILES | DAGLB inh | TMEM16A inh | ANO1 activ | MT1-MMP act inh | TMEM16A reconf | TMEM16A Ca cntr | YFP-HEK293 quench | ClC-1 inh
COc1ccc(C(CC(=O)c2ccc3c(c2)OCO3)C(=O)O)cc1OC (stereo not given) | 0 | - | - | 0 | - | - | - | -
CCCn1nc(NS(=O)(=O)c2cccc3nonc23)c2cc3cc(C)ccc3nc21 | 0 | 0 | 0 | 0 | - | - | - | -
CC1CC(C)CN(C(=O)COC(=O)c2ccc(Cl)nc2)C1 (stereo not given) | 0 | - | 0 | 0 | - | - | - | -
O=C(Nc1ccc2c(c1)OCO2)C1Cc2c(-c3ccccc3Oc3ccccc3)ccnc2O1 (stereo not given) | - | - | - | 0 | - | - | - | -
COc1cc(Cl)c(C)cc1NC(=O)CN(C)Cc1cccc(OC)c1OC | 0 | 25 | 0 | 0 | 19.5% | 0 | 0 | 0
O=C(Nc1ccccc1Cl)c1ccc2c(=O)n3c(nc2c1)CCC3 | 0 | - | 0 | 0 | - | - | - | -
O=S(=O)(c1ccccc1)n1ccc(-c2cnc(-c3ccccc3)s2)n1 | 0 | 0 | 0 | 0 | - | - | - | -
Cc1ccc(S(=O)(=O)N2[C@@H](CO)CO[C@H]2CC(=O)c2ccc(F)cc2)cc1 | - | - | - | 0 | - | - | - | -
Cc1cc(C)n(-c2nc(N(c3ccccc3)c3ccccc3)nc(-n3nc(C)cc3C)n2)n1 | 0 | 100 | 0 | 0 | 26% | 0 | 0 | 0
CSc1nc(-c2ccc(Cl)cc2Cl)[nH]c(=O)c1C#N | 0 | 25 | 0 | 0 | 49.5% | 0 | 0 | 0
Cc1csc(NC(=O)c2ccc(Cn3nc(C)c(Br)c3C)o2)n1 | 0 | 100 | 0 | 0 | 25.0% | 0 | 0 | 0
CC1(Cc2ccc(F)c(Cl)c2)C(=O)Nc2c(Cl)cccc21 (stereo not given) | - | - | - | 0 | - | - | - | -
CCCc1cc(=O)oc2cc(OCC(=O)N3CC[C@@]4(O)CCCC[C@H]4C3)ccc12 | - | - | - | 0 | - | - | - | -
C1CCC(NC2=NCCC2)CC1 | 0 | 100 | 0 | 0 | 0 | 0 | 0 | 0
CCOC(=O)N1CCN(C(=O)c2cc(COc3ccc4ncccc4c3)on2)CC1 | 0 | 25 | 0 | 0 | 31.0% | 0 | 0 | 0
COc1cc(/C=C2\SC(=S)N(CC(=O)O)C2=O)ccc1OC(=O)c1ccco1 | 0 | 0 | -5.49 | 0 | 0 | 0 | 0 | 0
COc1ccc2[nH]c3c(N4CC(C)OC(C)C4)ncnc3c2c1 (stereo not given) | - | 0 | - | - | - | - | - | -
Cc1ccccc1C(=O)Oc1cccc(Nc2ncnc3ccccc23)c1 | 0 | 25 | 0 | 0 | 29.5% | 0 | 0 | 0
COc1cccc(C(=O)Nc2ccc(C(=O)O)cc2)c1 | 0 | 0 | 0 | 0 | - | - | - | -
CCOC(=O)c1c(NC(=O)c2nn(CC)cc2Br)c(C#N)nn1-c1ccccc1 | 0 | 100 | 0 | 0 | 0 | 0 | 0 | 0
O=C(c1cc2ccccc2oc1=O)N1CCN(CCc2ccccc2)CC1 | 0 | 25 | 0 | 0 | 0 | 0 | 0 | 0
Cc1cccc(C)c1NC(=O)C(c1cc2ccccc2o1)N1CCN(C)CC1 (stereo not given) | - | - | - | 0 | - | - | - | -
O=C(O)c1ccccc1N/N=C/c1cc(Br)cc(Br)c1O | 0 | 25 | 0 | 0 | 78% | 0 | 0 | 0
COc1ccc(NC(=O)C2c3ccccc3OCC(=O)N2Cc2ccco2)cc1 (stereo not given) | - | - | - | 0 | - | - | - | -
CCOC(=O)c1c(C)c(C(=O)N2CCN(C(=O)c3ccco3)CC2)c(C)n1C | 0 | 100 | 0 | 0 | 0 | 0 | 0 | 0
c1ccc(Oc2cccc(OCCCCSc3ncccn3)c2)cc1 | 0 | 100 | 0 | 0 | 0 | 0 | 0 | 0
O=C(COC(=O)CCS(=O)(=O)c1ccc(F)cc1)NC1CCCCC1 | 0 | - | 0 | 0 | - | - | - | -
CN(CC(=O)Nc1cccc(F)c1)CC(=O)Nc1cc(S(=O)(=O)N2CCOCC2)ccc1Cl | 0 | - | 0 | 0 | - | - | - | -

High-throughput results as filed in PubChem.
